Sampled rows, rich in hits. Any-hit rate of the full collection: about 3.2%.
MEKK2mut PB1 HTS: signal of MEK5 binding to mutant human MEKK2 PB1 domain; bead flow cytometry, Alexa488-MEK5 binding to MEKK2 mutant; percent response, % at 10 µM; hit rate 0.35% among 290,000; in the data active means percent response above about 24%, passing the limit was not always enough
UBC13 polyUb: inhibitors of human UBC13 polyubiquitin chain formation; P61088; TR-FRET; inhibition, % at 20 µM; hit rate 0.47% among 330,000; AID 485273; in the data active means inhibition above about 45%, passing the limit was not always enough
Apaf-1 inh: blocks human Apaf-1 apoptosome activity; hit rate 0.71% among 330,000; reconstituted apoptosome caspase-3 activity, DEVD-Rh110 fluorescence; inhibition, % at 20 µM; O14727; active means inhibition of at least 40% at 20 µM;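 further: plate controls were DMSO wells for no effect and DEVD-CHO caspase inhibitor wells for full effect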
Target sequence (O14727 whole entry, looked up): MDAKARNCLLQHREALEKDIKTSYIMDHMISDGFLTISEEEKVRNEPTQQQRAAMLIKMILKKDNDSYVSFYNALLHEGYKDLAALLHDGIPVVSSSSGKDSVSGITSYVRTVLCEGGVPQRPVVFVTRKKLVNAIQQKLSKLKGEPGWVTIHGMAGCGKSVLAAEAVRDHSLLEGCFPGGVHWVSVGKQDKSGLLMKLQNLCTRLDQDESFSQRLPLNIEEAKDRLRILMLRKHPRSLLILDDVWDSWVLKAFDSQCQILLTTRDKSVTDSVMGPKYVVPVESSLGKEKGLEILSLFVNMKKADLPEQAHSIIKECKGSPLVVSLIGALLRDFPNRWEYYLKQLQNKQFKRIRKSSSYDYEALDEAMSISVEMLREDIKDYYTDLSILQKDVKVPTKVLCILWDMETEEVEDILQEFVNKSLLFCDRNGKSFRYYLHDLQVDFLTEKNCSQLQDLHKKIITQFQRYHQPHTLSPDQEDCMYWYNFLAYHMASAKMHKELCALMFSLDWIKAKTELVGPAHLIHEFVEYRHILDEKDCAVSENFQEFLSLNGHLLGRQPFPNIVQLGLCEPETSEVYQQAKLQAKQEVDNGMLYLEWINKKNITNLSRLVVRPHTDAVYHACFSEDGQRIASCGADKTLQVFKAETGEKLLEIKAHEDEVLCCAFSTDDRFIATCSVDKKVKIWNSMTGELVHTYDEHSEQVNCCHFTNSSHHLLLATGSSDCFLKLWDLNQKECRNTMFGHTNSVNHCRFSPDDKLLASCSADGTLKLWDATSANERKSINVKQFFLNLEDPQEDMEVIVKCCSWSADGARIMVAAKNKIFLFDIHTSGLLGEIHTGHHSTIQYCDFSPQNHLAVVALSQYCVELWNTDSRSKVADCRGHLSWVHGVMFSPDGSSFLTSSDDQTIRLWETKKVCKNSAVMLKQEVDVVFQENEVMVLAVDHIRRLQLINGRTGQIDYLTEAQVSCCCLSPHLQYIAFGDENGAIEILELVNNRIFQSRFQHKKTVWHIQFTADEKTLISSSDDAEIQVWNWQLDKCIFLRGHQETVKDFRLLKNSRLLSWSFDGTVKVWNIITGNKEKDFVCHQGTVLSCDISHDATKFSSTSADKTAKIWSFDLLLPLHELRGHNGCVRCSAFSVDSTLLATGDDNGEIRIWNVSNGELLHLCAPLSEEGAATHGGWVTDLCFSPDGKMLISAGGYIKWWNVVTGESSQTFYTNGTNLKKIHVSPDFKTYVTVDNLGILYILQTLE
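System: reconstituted apoptosome with Apaf-1, cytochrome c, caspase-9, procaspase-3, dATP; Signal: Rh110 fluorescence intensity; Schedule: 30 min compound preincubation, 50 min activation, room temperature; Reagent: cytochrome c trigger plus (Z-DEVD)2-Rh110 caspase-3 substrate.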
MEKK2wt PB1 HTS: raises or lowers MEK5 binding to wildtype human MEKK2 PB1 domain. bead flow cytometry, Alexa488-MEK5 binding to MEKK2 WT; actives lie on both sides. binding response (% of control), % at 10 µM. hit rate 1.1% among 290,000. AID 1531; in the data active means binding response below about 67% or above about 130%
MEKK3 PB1 HTS: raises or lowers MEK5 binding to the human MEKK3 PB1 domain. binding response (% of control), % at 10 µM. AID 1529. Q99759. hit rate 1.4% among 290,000. bead-based flow cytometry, Alexa488-MEK5 binding to MEKK3; actives lie on both sides; 0 = blocked by unlabeled MEK5, 100 = vehicle;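 active means binding response more than 3 SD above or below the average of its plate-row segment, actives on both sides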;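 further: Alexa488 bead fluorescence after subtracting the streptavidin-only scavenger bead signal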
Pemphigus Ab inh: inhibitors of pemphigus antibody binding to human desmoglein-3 | P32926 | DSG3-coupled beads, scFv-anti-DSG3-GFP binding, flow cytometry; stronger effect = lower value | binding (percent of control), % at 10 µM | hit rate 0.48% among 310,000;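 active means binding more than 3 SD below its plate's average and above zero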
MEKK2wt confirm: raises or lowers MEK5 binding to wildtype human MEKK2, retest; binding response (% of control), % at 10 µM; shares compounds with MEKK3 PB1 HTS; bead flow cytometry, Alexa488-MEK5 binding to MEKK2 WT; actives lie on both sides; hit rate 2.4% among 5,900; in the data active means binding response below about 16% or above about 210%; inactive means in between
MEKK2mut confirm: signal of MEK5 binding to mutant human MEKK2, retest | AID 1893 | hit rate 2% among 5,900 | shares compounds with MEKK3 PB1 HTS | percent response, % at 10 µM | bead flow cytometry, Alexa488-MEK5 binding to MEKK2 mutant; in the data active means percent response mostly above about 71%, no sharp cut-off; inactive means mostly below about 38%;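 further: higher means compound restores mutant binding toward wildtype level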
MEKK3 confirm: MEKK3-MEK5 PB1 inhibition, single concentration confirmation; shares compounds with MEKK3 PB1 HTS; bead flow cytometry, Alexa488-MEK5 binding to MEKK3; stronger effect = lower value; binding response (% of control), % at 10 µM; hit rate 1.8% among 5,900; AID 1894;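 active means binding response below 72% of control, or above a set upper limit, though filed actives all read lower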;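 further: 100% = DMSO only wells and 0% = binding blocked by excess unlabeled MEK5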
* hit, by the source's call; [ ] = another dose, or the depositor's remark.

Results for Cc1ccc2c(c1)sc(-c1ccc(N(C)C)cc1)[n+]2C ?
MEKK2mut PB1 HTS: 5.0; UBC13 polyUb: -20.8; Apaf-1 inh: 5.7; MEKK2wt PB1 HTS: 102.0; MEKK3 PB1 HTS: 104.0; Pemphigus Ab inh: 99.4

What do the screens show for `COc1ccc(OC)c(/C=N/NC(=O)CCc2ccc(O)c(O)c2)c1`?
MEKK2mut PB1 HTS: 1.0; UBC13 polyUb: 20.1; Apaf-1 inh: 4.5; MEKK2wt PB1 HTS: 107.0; MEKK3 PB1 HTS: 136.0*; Pemphigus Ab inh: 105.5; MEKK2wt confirm: 94.0; MEKK2mut confirm: -5.0; MEKK3 confirm: 98.0

How did O=C(NNC(=O)c1ccc(-c2ccc([N+](=O)[O-])cc2)o1)c1ccncc1 do in these assays?
UBC13 polyUb: -22.9; Apaf-1 inh: 1.6

Results for Cc1ccc([C@H]2C[C@@H](n3cc(COC(=O)c4ccccc4)nn3)[C@H](O)CN2C(=O)C2CCCCC2)cc1 ?
Pemphigus Ab inh: 101.6

How did CCOc1cc(CNCCCN2CCOCC2)cc(Br)c1OCc1ccccc1Cl do in these assays?
MEKK2mut PB1 HTS: 78.0*; UBC13 polyUb: 38.9; Apaf-1 inh: 11.8; MEKK2wt PB1 HTS: 199.0*; MEKK3 PB1 HTS: 114.0; Pemphigus Ab inh: 114.2; MEKK2wt confirm: 173.0; MEKK2mut confirm: 33.0; MEKK3 confirm: 105.0

What do the screens show for `Cn1nc(C(=O)NCC2COc3ccccc3O2)c2ccccc2c1=O` (stereo unspecified)?
UBC13 polyUb: 2.8; Apaf-1 inh: -7.0

What do the screens show for `CC(C)c1ccc(NC(=O)COC(=O)C2CCCCC2)cc1`?
UBC13 polyUb: 9.7; Apaf-1 inh: 10.5; Pemphigus Ab inh: inconclusive

How did Cc1cccc(-n2c(-c3ccccc3)c[nH]c2=S)c1C do in these assays?
MEKK2mut PB1 HTS: 0.0; UBC13 polyUb: 1.6; Apaf-1 inh: 13.0; MEKK2wt PB1 HTS: 101.0; MEKK3 PB1 HTS: 98.0; Pemphigus Ab inh: 116.2

What do the screens show for `Cc1ccccc1Nc1nc(NCc2ccco2)c2ccccc2n1`?
MEKK2mut PB1 HTS: 35.0; UBC13 polyUb: 25.9; Apaf-1 inh: 8.1; MEKK2wt PB1 HTS: 149.0*; MEKK3 PB1 HTS: 104.0; Pemphigus Ab inh: 118.1; MEKK2wt confirm: 169.0; MEKK2mut confirm: 55.0; MEKK3 confirm: 104.0

Results for COc1cc(OC)cc(C(=O)NNC(=O)C(CCC(N)=O)NS(=O)(=O)c2ccc(Cl)cc2)c1 (stereo unspecified) ?
Pemphigus Ab inh: 97.2

Results for O=C(c1ccc(Cl)cc1)c1ccc(CN2C(=O)c3ccccc3C2=O)o1 ?
MEKK2mut PB1 HTS: -16.0; UBC13 polyUb: 12.2; Apaf-1 inh: 12.3; MEKK2wt PB1 HTS: 2.0*[inhibitor]; MEKK3 PB1 HTS: 2.0*[inhibitor]; MEKK2wt confirm: 103.0; MEKK2mut confirm: 4.0; MEKK3 confirm: 106.0

Results for O=C(CN1CCN(CN2C(=O)NC3(CCCCCC3)C2=O)CC1)Nc1ccc(F)cc1 ?
UBC13 polyUb: -12.9; Apaf-1 inh: 11.4; Pemphigus Ab inh: 70.6

Results for CC1CCN(C(=O)COC(=O)Cc2c[nH]c3ccccc23)CC1 ?
MEKK2mut PB1 HTS: 4.0; UBC13 polyUb: 0.7; Apaf-1 inh: 12.7; MEKK2wt PB1 HTS: 97.0; MEKK3 PB1 HTS: 97.0; Pemphigus Ab inh: 108.3

What do the screens show for `O=[N+]([O-])c1cc(Cc2ccccc2)cc(C=Nc2ccc(N3CCOCC3)cc2)c1O`?
MEKK2mut PB1 HTS: 0.0; MEKK2wt PB1 HTS: 97.0; MEKK3 PB1 HTS: 146.0*; Pemphigus Ab inh: 124.0; MEKK2wt confirm: 89.0; MEKK2mut confirm: -5.0; MEKK3 confirm: 96.0

How did O=S(=O)(NC1CCCCC1Nc1ccccc1)c1ccccc1 (stereo unspecified) do in these assays?
MEKK2mut PB1 HTS: 0.0; UBC13 polyUb: -0.6; Apaf-1 inh: 2.0; MEKK2wt PB1 HTS: 104.0; MEKK3 PB1 HTS: 128.0*; Pemphigus Ab inh: 91.0; MEKK2wt confirm: 80.0; MEKK2mut confirm: -18.0; MEKK3 confirm: 71.0*

Results for COc1cc(/C=N/N2CCN(C3c4ccccc4-c4ccccc43)CC2)cc(OC)c1OC ?
MEKK2mut PB1 HTS: -1.0; UBC13 polyUb: -12.3; Apaf-1 inh: 14.8; MEKK2wt PB1 HTS: 106.0; MEKK3 PB1 HTS: 130.0*; Pemphigus Ab inh: 104.4; MEKK2wt confirm: 109.0; MEKK2mut confirm: 3.0; MEKK3 confirm: 105.0

How did CCn1cc(CN2CCCC(C(=O)Nc3cccc(-c4cc5ccccc5[nH]4)c3)C2)c(C)n1 (stereo unspecified) do in these assays?
MEKK2mut PB1 HTS: 21.0; UBC13 polyUb: 18.6; Apaf-1 inh: 34.1; MEKK2wt PB1 HTS: 154.0*; MEKK3 PB1 HTS: 107.0; Pemphigus Ab inh: 101.4; MEKK2wt confirm: 176.0; MEKK2mut confirm: 39.0; MEKK3 confirm: 104.0

What do the screens show for `Cc1cccc(Nc2nc(NCc3ccco3)c3ccccc3n2)c1`?
MEKK2mut PB1 HTS: 14.0; MEKK2wt PB1 HTS: 145.0*; MEKK3 PB1 HTS: 106.0; MEKK2wt confirm: 191.0; MEKK2mut confirm: 57.0; MEKK3 confirm: 106.0

What do the screens show for `C=CCN1C(=O)C2(NNc3ccccc3O2)c2ccccc21` (stereo unspecified)?
MEKK2mut PB1 HTS: 1.0; UBC13 polyUb: -83.9; Apaf-1 inh: 19.0; MEKK2wt PB1 HTS: 95.0; MEKK3 PB1 HTS: 95.0; Pemphigus Ab inh: 533.7

How did CCOC(=O)C1=C(CN2CCOCC2)NC(=O)NC1c1cc(C)ccc1C (stereo unspecified) do in these assays?
MEKK2mut PB1 HTS: 1.0; UBC13 polyUb: 1.3; Apaf-1 inh: -16.0; MEKK2wt PB1 HTS: 102.0; MEKK3 PB1 HTS: 96.0

How did O=S(=O)(O)c1cc(O)c2c(O)c(N=Nc3cc(Cl)ccc3O)c(S(=O)(=O)O)cc2c1 do in these assays?
MEKK2mut PB1 HTS: -10.0; UBC13 polyUb: -53.0; Apaf-1 inh: 9.2; MEKK2wt PB1 HTS: 94.0; MEKK3 PB1 HTS: 96.0; Pemphigus Ab inh: 87.1

How did COc1cc(OC)c(OC)cc1CCC(C)NCCC(c1ccccc1)c1ccccc1 (stereo unspecified) do in these assays?
MEKK2mut PB1 HTS: 18.0; UBC13 polyUb: 13.9; Apaf-1 inh: 16.2; MEKK2wt PB1 HTS: 166.0*; MEKK3 PB1 HTS: 111.0; Pemphigus Ab inh: 99.7; MEKK2wt confirm: 120.0; MEKK2mut confirm: 6.0; MEKK3 confirm: 99.0

How did COc1cccc(N2CCN(C(=O)c3cccc(S(=O)(=O)N4CCCC4)c3)CC2)c1 do in these assays?
Pemphigus Ab inh: 102.2
